# Screening results deposited in PubChem by several laboratories.
# SR-BI DiI-HDL act – SR-BI HDL lipid transfer activation; CHO ldlA[mSR-BI] cells, DiI-HDL uptake fluorescence, 3 h; 100 = double the neutral-control signal; activation, % at 12.5 µM; hit rate 0.096% among 320,000; AID 504775;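 active = mean replicate activation of at least 60% and every replicate at or above 60%; inconclusive = mean or all-replicate condition met, but not both; inactive = mean below 60% and not all replicates reaching 60%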;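 note: 0% = median plate neutral-control signal and 100% = twice that signal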
#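 Test system: SR-BI-overexpressing, LDLR-lacking CHO cells; Medium: Ham's F12 with 0.5% BSA, HEPES 25 mM, pH 7.4; Schedule: 3 h, 37 °C; Technique: bottom-read fluorescence, 550/595 nm.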
# CDK5 p35 inh – CDK5/p35 (human) kinase inhibition; Recombinant CDK5/p35, ADP-Glo luminescence, 60 min; inhibition, % at 10 µM; hit rate 0.01% among 330,000; AID 488839;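 active = highest replicate inhibition of at least 50% and at least 75% of replicates reaching 50%; inconclusive = only one of the two criteria met; inactive = both criteria failed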;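 note: plate controls were DMSO neutral control for no effect and GW8510 at 10 µM for full effect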
# SR-BI DiI inh – mouse SR-BI HDL lipid transfer inhibition | ldlA[mSR-BI] CHO cells, DiI-HDL uptake fluorescence, 3 h | inhibition, % at 12.5 µM | hit rate 0.96% among 320,000;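 active = mean replicate inhibition of at least 70% and a set share of replicates each scoring 70 or more; inconclusive = meets just one of the two criteria; inactive = fails both criteria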;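 note: 0% = median of neutral control wells and 100% = median of positive control wells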
# Target sequence (Q61009 whole entry, looked up): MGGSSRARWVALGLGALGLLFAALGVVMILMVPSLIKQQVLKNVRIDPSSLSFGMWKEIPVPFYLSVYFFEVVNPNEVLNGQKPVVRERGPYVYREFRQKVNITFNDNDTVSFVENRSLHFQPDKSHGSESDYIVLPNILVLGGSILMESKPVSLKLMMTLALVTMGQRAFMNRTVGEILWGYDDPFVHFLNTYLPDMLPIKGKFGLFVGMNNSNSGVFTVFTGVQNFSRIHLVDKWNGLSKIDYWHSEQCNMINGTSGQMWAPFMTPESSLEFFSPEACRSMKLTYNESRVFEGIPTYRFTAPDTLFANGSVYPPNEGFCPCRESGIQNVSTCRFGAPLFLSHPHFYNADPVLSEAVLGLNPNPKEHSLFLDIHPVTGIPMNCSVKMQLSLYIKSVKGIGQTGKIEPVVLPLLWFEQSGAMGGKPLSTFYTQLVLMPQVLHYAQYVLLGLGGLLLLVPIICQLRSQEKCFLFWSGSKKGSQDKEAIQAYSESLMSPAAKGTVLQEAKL
# dFosB act – activators of mouse delta FosB homodimer; P13346; purified delta FosB, TAMRA-CDK5 oligo fluorescence polarization; percent of positive-control signal above neutral wells; activation, % at 25 µM; hit rate 0.99% among 340,000; AID 493131;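 active = mean activation above about 17%, with every replicate also reaching it, limit read from the data, passing the limit was not always enough; inconclusive = only one of the two conditions met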
# PKA-R1A act – activates the PKA-R1A holoenzyme complex; hit rate 0.083% among 340,000; P00514+P68181; activation, % at 11.4 µM; PKA-R1A dissociation, Cy5-IP20 fluorescence polarization; scaled: DMSO 0%, 113 µM cGMP 100%; AID 504707;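 active = percent activation above the mean of all tested compounds plus 3 SD, cut at about 19% in these data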;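 note: higher means more PKAc released from R1A so a rise in polarization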
# PKA-R2B activ – activators of human PKA-R2B complex | PKA-R2B holoenzyme dissociation, Cy5-IP20 fluorescence polarization; R2B truncated from residue 108, S112A mutant; 0% DMSO only, 100% 113 µM cGMP | activation, % at 11.4 µM | hit rate 0.079% among 340,000 | P22694+P31323;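 active = activation above a cutoff set at the mean over all compounds plus 3 SD, cut at about 18% in these data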;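 note: higher means more holoenzyme dissociation and a rise in polarization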
# * marks the source's active call; other numbers are inactive results; ? = inconclusive; . = no result shown. Most compounds without a hit are left out; they make up all but 2.1% or so of the library.
SMILES,SR-BI DiI-HDL act,CDK5 p35 inh,SR-BI DiI inh,dFosB act,PKA-R1A act,PKA-R2B activ
C=Cc1ccc(N=Cc2c(O)ccc3ccccc23)cc1,-75,-1,75*,-2,-9,2
COc1c(C(=O)Nc2ccc3[nH]c(=O)[nH]c3c2)cc2ccccc2c1Br,-78,-1,78*,-7,1,-3
CC(C)Cn1c(SCC(=O)Nc2cccnc2Cl)nnc1-c1ccco1,-12,0,12,-6,-4,2
CC(C)(C)c1ccc(OCc2ccc(C(=O)N/N=C/c3ccc(O)c(O)c3)cc2)cc1,-107,0,107*,-6,-8,5
Cc1cccc(NC(=O)C2CCN(S(=O)(=O)c3c(C)nn(C)c3C)CC2)n1,.,0,.,-10,-2,6
Cc1ccc2[nH]c(O)c(N=NC(=O)CCc3ccccc3)c2c1Br,3,0,-3,17*,16,-1
O=[N+]([O-])c1cccc(/C=C2\CCC(/C=N/Nc3ccc4ccccc4n3)=C2N2CCOCC2)c1,-88,1,88*,-3,-2,18
O=[N+]([O-])c1ccccc1Nc1c2ccccc2nc2ccccc12,-77,1,77*,-4,-7,-3
CCOc1ccccc1NC(=O)CSc1nncc2ccccc12,-11,2,11,-10,12,0
COc1ccc(/C=N\NC(=O)c2ccccc2Br)cc1COc1ccc(F)cc1,-79,2,79*,?,-2,-1
Cc1cc(=O)[nH]c2cc(O)ccc12,42,2,-42,-3,0,-1
COc1ccc(/C(C)=N\Nc2nc(-c3ccc(Cl)cc3)cc(C(F)(F)F)n2)cc1OC,-61,2,61,-14,-16,-3
CN1CCN(CC(O)COC(c2ccc(Cl)cc2)c2ccc(Cl)cc2)CC1 (stereo not drawn),40,0,-40,22*,13,3
COc1cc(OC)c(NC(=O)c2cc3ccccc3cc2O)cc1Cl,-94,-1,94*,-7,2,0
COc1ccccc1-c1noc(-c2cc(OC)c(OC)c(OC)c2)n1,-61,2,61,-38,4,3
CCN(CC)c1cc(C)c2cc(NC(=O)c3ccc(Br)o3)ccc2n1,-73,1,73*,-32,-3,-7
O=C(C[C@H]1C/C=C\C[C@H](NC(=O)OCC2c3ccccc3-c3ccccc32)C(=O)O[C@@H](c2ccccc2)CNC1=O)NCCO,-41,-6,41,?,1,4
CN(C)CCNC=C(C(=O)Nc1ccc(Cl)cc1Cl)C(=O)Nc1ccc(Cl)cc1Cl,82*,-2,-82,0,-1,-1
Cc1nc2ccc(C(=O)N/N=C/c3cc([N+](=O)[O-])ccc3O)cc2[nH]1,-106,-6,106*,9,10,0
C=C1[C@@H](O)[C@H](Cc2ccccc2)N(Cc2ccccc2Br)S1(=O)=O,30,0,-30,4,-10,-3
O=C1[C@H]2[C@@H](c3ccc(F)cc3)N3C(=O)N(c4ccc(Br)cc4)C(=O)[C@@]3(Cc3ccccc3)[C@H]2C(=O)N1C1CCCCC1,26,0,-26,0,-3,-4
COc1ccccc1/C=C/CN1CCC(Oc2cc(C(=O)NC3CC3)ccc2OC)CC1,-29,0,29,-12,-9,4
O=C(Nc1ccc(F)cc1)C1CCCN(S(=O)(=O)c2ccc3[nH]c(=O)ccc3c2)C1 (stereo not drawn),16,0,-16,18*,-4,-6
CC(=O)c1cc2c(cc1NC(=O)CN1Cc3ccccc3C1=O)OCO2,-12,.,12,14,-9,-6
CC(=O)Nc1ccc(NC(=O)c2cc(-c3ccccc3)nc3ccccc23)cc1,-75,0,75*,6,-6,2
O=C(NC(=S)Nc1cccc2[nH]ncc12)c1ccccc1,-12,-1,12,-6,-5,-4
CCOCC(O)CNc1ccccc1 (stereo not drawn),28,0,-28,-3,-7,-4
